In ChEMBL document CHEMBL2331170, “Synthesis and biological evaluation of novel pyranochalcone derivatives as a new class of microtubule stabilizing agents” (Eur J Med Chem, 2013):
Activity calls are given as the source filed them. The calls are words filed in the database; no cut-off is given here.

How the values were obtained:
[1] = Cytotoxicity against human MCF7/ADR cells by MTT assay; type: functional, cell-based; conditions: NCI/ADR-RES
HepG2 [2] = experiment: Effect on microtubule network in human HepG2 cells assessed as multiple tubulin bundles without chromosomes aligned at the metaphase plate with more dispersion of the chromosomes at 1 uM after 24 hrs by propidium iodide-FITC-based staining method; type: cell-based
Method in brief: (§1)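 HepG2 cells were treated with 1.0 μM for 24 h. They were washed in PBS, fixed in cold 4% PFA for 10 min and blocked for 1 h in 5% goat serum/0.3% Triton/PBS. Staining used monoclonal anti-α-tubulin overnight at 4 °C, then Alexa Fluor 488 anti-mouse IgG for 30 min at room temperature, with propidium iodide for DNA. Cells were imaged by fluorescence or confocal microscopy.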

[3] = Cytotoxicity against human LO2 cells by MTT assay; type: cell-based; conditions: L02
Method in brief: (§2)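 Log-phase cells were diluted to 40,000–50,000 cells/mL in medium with 10% FBS, 2 mM glutamine and antibiotics (37 °C, 5% CO₂). They were seeded in 96-well plates and treated with a range of doses. MTT was added for 4 h, the formazan was dissolved in DMSO, and absorbance was read at 590 nm.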

K562 = experiment: Cytotoxicity against human K562 cells by MTT assay; type: functional, cell-based; method in brief: as §2
[4] = Cytotoxicity against human ES2 cells by MTT assay; type: functional, cell-based; conditions: ES-2
A2780 = experiment: Cytotoxicity against taxol-resistant human A2780 cells by MTT assay; type: functional, cell-based
HepG2 [5] = experiment: Effect on microtubule network in human HepG2 cells assessed as abnormal mitotic spindles at 1 uM after 24 hrs by propidium iodide-FITC-based staining method; type: cell-based; method in brief: as §1
NCI-H358 = experiment: Cytotoxicity against human NCI-H358 cells by MTT assay; type: functional, cell-based
MCF7 = experiment: Cytotoxicity against human MCF7 cells by MTT assay; type: functional, cell-based
HepG2 [6] = experiment: Cell cycle arrest in human HepG2 cells assessed as accumulation at G2/M phase at 1 uM after 24 hrs by flow cytometry (reference value: 17.07 %); type: functional
[7] = Cytotoxicity against human SPC-A1 cells by MTT assay; type: functional, cell-based; conditions: SPCA1
A-375 = experiment: Cytotoxicity against human A375 cells by MTT assay; type: functional, cell-based; method in brief: as §2
DU-145 = experiment: Cytotoxicity against human DU145 cells by MTT assay; type: functional, cell-based
HepG2 [8] = experiment: Cytotoxicity against human HepG2 cells by MTT assay; type: functional, cell-based; method in brief: as §2
[9] = Cytotoxicity against human A2780S cells by MTT assay; type: functional, cell-based; conditions: A2780
HT-29 = experiment: Cytotoxicity against human HT-29 cells by MTT assay; type: functional, cell-based
[10] = Cytotoxicity against human H460 cells by MTT assay; type: functional, cell-based; conditions: NCI-H460
HepG2 [11] = experiment: Induction of microtubule polymerization in human HepG2 cells at 1 uM after 24 hrs by propidium iodide-FITC-based staining method
HepG2 [12] = experiment: Cell cycle arrest in human HepG2 cells assessed as accumulation at G2/M phase at 0.2 uM after 24 hrs by flow cytometry (reference value: 17.07 %); type: functional
PC-3 = experiment: Cytotoxicity against human PC3 cells by MTT assay; type: functional, cell-based
HCT-8 = experiment: Cytotoxicity against taxol-resistant human HCT8 cells by MTT assay; type: functional, cell-based
SK-HEP1 = experiment: Cytotoxicity against human SKHEP1 cells by MTT assay; type: functional, cell-based
Bel-7402 = experiment: Cytotoxicity against human Bel7402 cells by MTT assay; type: functional, cell-based
[13] = Cytotoxicity against mouse C26 cells by MTT assay; type: functional, cell-based
HCT-15 = experiment: Cytotoxicity against human HCT15 cells by MTT assay; type: functional, cell-based
[14] = Ratio of taxol IC50 to compound IC50 for mouse C26 cells by MTT assay; type: functional
HepG2 [15] = experiment: Cell cycle arrest in human HepG2 cells assessed as accumulation at G2/M phase at after 24 hrs by flow cytometry; type: functional, cell-based
SK-OV-3 = experiment: Cytotoxicity against human SKOV3 cells by MTT assay; type: functional, cell-based

With `CCCCC(=O)Oc1cc(/C=C/C(=O)c2ccc(OC)c3c2OC(C)(C)C=C3)ccc1OC` the IC50 [1] was 0.17 µM, the Activity (HepG2 [2]) was “Active” and the IC50 [3] was over 10 µM. For the same compound, the IC50 (K562) was 0.24 µM, the IC50 [4] was 0.1 µM and the IC50 (A2780) was 5.92 µM. For the same compound, the Activity (HepG2 [5]) was “Active”, the IC50 (NCI-H358) was 0.09 µM and the IC50 (MCF7) was 0.25 µM. For the same compound, the Activity (HepG2 [6]) was 69.18%, the IC50 [7] was 18.1 µM and the IC50 (A-375) was 0.22 µM. For the same compound, the IC50 (DU-145) was 0.21 µM, the IC50 (HepG2 [8]) was 0.1 µM and the IC50 [9] was 0.33 µM. The IC50 (HT-29) was 0.19 µM, the IC50 [10] was 5.45 µM and the Activity (HepG2 [11]) was “Active”. It also gave an Activity (HepG2 [12]) of 53.47%, an IC50 (PC-3) of 0.12 µM and an IC50 (HCT-8) of 2.3 µM. The IC50 (SK-HEP1) was 0.6 µM, the IC50 (Bel-7402) was over 2 µM and the IC50 [13] was 0.3 µM. The IC50 (HCT-15) was 0.1 µM, the “Ratio IC50” value [14] was 3 and the Activity (HepG2 [15]) was “Dose-dependent effect”. For the same compound, the IC50 (SK-OV-3) was 0.27 µM.

Work on `COc1ccc(/C=C/C(=O)c2ccc(OC)c3c2OC(C)(C)C=C3)cc1OC(=O)CCCc1ccc(N(CCCl)CCCl)cc1` yielded an IC50 [3] of over 10 µM, an IC50 (K562) of 0.47 µM and an IC50 (A-375) of 9.2 µM. The IC50 (HepG2 [8]) was 0.7 µM.

With `COc1ccc(/C=C/C(=O)c2ccc(OC)c3c2OC(C)(C)C=C3)cc1OC(=O)c1ccco1` the IC50 [3] was over 10 µM, the IC50 (K562) was 0.45 µM and the IC50 (A-375) was 0.68 µM. It also gave an IC50 (HepG2 [8]) of 0.37 µM.
